# Experimental data taken from ChEMBL document CHEMBL1153955, “Indolylarylsulfones bearing natural and unnatural amino acids. Discovery of potent inhibitors of HIV-1 non-nucleoside wild type and resistant mutant strains reverse transcriptase and coxsackie B4 virus” (J Med Chem, 2009).
# Columns and labels:
# [1] = tested on: Human immunodeficiency virus 1; assay: Antiviral activity against HIV1 with reverse transcriptase Y181I mutation in human CEM cells assessed as protection against virus-induced cytopathicity; assay type: functional, organism-based; conditions: Human immunodeficiency virus 1, CCRF-CEM
# Summary of the method: (§1)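 CEM cells (~3 × 10⁵ cells/mL) were infected with ~100 CCID₅₀ virus per mL and seeded with serial compound dilutions. After 4 days at 37 °C, syncytium (giant cell) formation was scored microscopically. EC₅₀ is the concentration giving 50% protection against virus cytopathicity.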
# [2] = tested on: Human immunodeficiency virus 1; assay: Antiviral activity against HIV1 with reverse transcriptase L100I mutation in human CEM cells assessed as protection against virus-induced cytopathicity; assay type: functional, organism-based; conditions: Human immunodeficiency virus 1, CCRF-CEM; summary of the method: as §1
# [3] = tested on: Human immunodeficiency virus 1; assay: Antiviral activity against HIV1 with reverse transcriptase Y181C mutation in human CEM cells assessed as protection against virus-induced cytopathicity; assay type: functional, organism-based; conditions: Human immunodeficiency virus 1, CCRF-CEM; summary of the method: as §1
# [4] = tested on: Human immunodeficiency virus 1; assay: Antiviral activity against HIV1 with reverse transcriptase Y188L mutation in human CEM cells assessed as protection against virus-induced cytopathicity; assay type: functional, organism-based; conditions: Human immunodeficiency virus 1, CCRF-CEM; summary of the method: as §1
# [5] = tested on: Human immunodeficiency virus 1; assay: Antiviral activity against HIV1 with reverse transcriptase K103N mutation in human CEM cells assessed as protection against virus-induced cytopathicity; assay type: functional, organism-based; conditions: Human immunodeficiency virus 1, CCRF-CEM; summary of the method: as §1
# [6] = Cytotoxicity against MDCK cells by MTS assay; assay type: cell-based, Canis lupus familiaris; conditions: dog
# [7] = tested on: Human alphaherpesvirus 2; assay: Antiviral activity against HSV2 G in human HEL cells assessed as protection against virus-induced cytopathicity; assay type: functional, organism-based; conditions: Human alphaherpesvirus 2, strain G
# Summary of the method: (§2)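 Confluent cell monolayers inoculated with 100 CCID₅₀ virus. After 1-2 h adsorption, residual virus removed and cultures incubated with varying compound concentrations. Cytopathicity scored once it reached completion in untreated infected controls. EC₅₀ = dose reducing virus-induced cytopathogenicity by 50%.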
# [8] = tested on: L1210; assay: Antiproliferative activity against mouse L1210 cells after 2 days; assay type: cell-based; conditions: L1210, 48 h
# Summary of the method: (§3)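 Cells seeded at 5 × 10⁴ to 7.5 × 10⁴ cells/200 µL with or without serial compound dilutions; incubated at 37 °C for 2 days (L1210) or 3 days (Molt4/C8, CEM). Cell numbers counted with a Coulter counter. CC₅₀ = concentration reducing proliferation by 50% versus untreated controls, read from plots of cell number (% of control) against concentration. Means of at least two independent experiments.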
# [9] = Cytotoxicity against african green monkey Vero cells assessed as drug level causing microscopically detectable alteration of normal cell morphology after 3 days; assay type: cell-based; conditions: chlorocebus sabaeus
# Summary of the method: (§4)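 Serial compound dilutions added to confluent HeLa or Vero monolayers. MCC = minimum concentration causing microscopically detectable alteration of cell morphology after 3 days of incubation.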
# [10] = Cytotoxicity against human HeLa cells assessed as drug level causing microscopically detectable alteration of normal cell morphology after 3 days; assay type: cell-based; summary of the method: as §4
# [11] = Cytotoxicity against feline CRFK cells by MTS assay; assay type: cell-based, Felis catus; conditions: cat
# [12] = biological target: Human immunodeficiency virus type 1 reverse transcriptase (Human immunodeficiency virus 1, UniProt Q72547, L100I); assay: Inhibition of HIV1 reverse transcriptase p66/p51 L100I mutant; conditions: read-out: IC50
# Summary of the method: (§5)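 Substrate was 0.5 µg poly(rA)/oligo(dT) 10:1 (0.3 µM 3′-OH ends) with 10 µM [³H]dTTP, at 37 °C. Acid-precipitable radioactivity was counted on GF/C filters after TCA washes.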
# [13] = tested on: Influenza B virus; assay: Antiviral activity against influenza B virus in MDCK cells assessed as reduction of virus-induced cytopathicity by MTS method; assay type: functional, organism-based
# [14] = Cytotoxicity against MDCK cells assessed as drug level causing microscopically detectable alteration of normal cell morphology; assay type: cell-based, Canis lupus familiaris; conditions: dog
# [15] = tested on: Felid alphaherpesvirus 1; assay: Antiviral activity against Feline herpesvirus in feline […] cells assessed as inhibition of virus-induced cytopathicity; assay type: functional, organism-based
# [16] = tested on: Influenza A virus H3N2; assay: Antiviral activity against influenza H3N2 virus in MDCK cells assessed as reduction of virus-induced cytopathicity by MTS method; assay type: functional, organism-based
# [17] = biological target: Human immunodeficiency virus type 1 reverse transcriptase (Human immunodeficiency virus 1, UniProt Q72547, Y181I); assay: Inhibition of HIV1 reverse transcriptase p66/p51 Y181I mutant; conditions: read-out: IC50; summary of the method: as §5
# [18] = tested on: Respiratory syncytial virus; assay: Antiviral activity against RSV Long in human HeLa cells assessed as protection against virus-induced cytopathicity; assay type: functional, organism-based; summary of the method: as §2
# [19] = tested on: Human respirovirus 3; assay: Antiviral activity against Parainfluenza virus type 3 in african green monkey Vero cells assessed as protection against virus-induced cytopathicity; assay type: functional, organism-based; conditions: Human respirovirus 3, Vero; summary of the method: as §2
# [20] = tested on: Coxsackievirus B4; assay: Antiviral activity against Coxsackievirus B4 in human HeLa cells assessed as protection against virus-induced cytopathicity; assay type: functional, organism-based; conditions: Enterovirus B; summary of the method: as §2
# [21] = tested on: Coxsackievirus B4; assay: Antiviral activity against Coxsackievirus B4 in african green monkey Vero cells assessed as protection against virus-induced cytopathicity; assay type: functional, organism-based; conditions: Enterovirus B; summary of the method: as §2
# [22] = tested on: Influenza A virus; assay: Antiviral activity against influenza H1N1 virus in MDCK cells assessed as reduction of virus-induced cytopathicity by MTS method; assay type: functional, organism-based; conditions: Influenza A virus, H1N1, MDCK
# [23] = Antiproliferative activity against human Molt4/C8 cells after 3 days; assay type: cell-based; conditions: MOLT-4, 72 h; summary of the method: as §3
# [24] = tested on: Influenza B virus; assay: Antiviral activity against influenza B virus in MDCK cells assessed as reduction of virus-induced cytopathicity by visual cytopathic effect scoring method; assay type: functional, organism-based
# [25] = tested on: Influenza A virus H3N2; assay: Antiviral activity against influenza H3N2 virus in MDCK cells assessed as reduction of virus-induced cytopathicity by visual cytopathic effect scoring method; assay type: functional, organism-based
# [26] = tested on: Punta Toro virus; assay: Antiviral activity against Punta Toro virus in african green monkey Vero cells assessed as protection against virus-induced cytopathicity; assay type: functional, organism-based; summary of the method: as §2
# [27] = Cytotoxicity against human HEL cells assessed as drug level causing microscopically detectable alteration of normal cell morphology after 3 days; assay type: cell-based
# [28] = tested on: Influenza A virus; assay: Antiviral activity against influenza H1N1 virus in MDCK cells assessed as reduction of virus-induced cytopathicity by visual cytopathic effect scoring method; assay type: functional, organism-based
# [29] = tested on: Human alphaherpesvirus 1; assay: Antiviral activity against HSV1 KOS in human HEL cells assessed as protection against virus-induced cytopathicity; assay type: functional, organism-based; conditions: Human alphaherpesvirus 1, KOS
# [30] = tested on: Sindbis virus; assay: Antiviral activity against Sindbis virus in african green monkey Vero cells assessed as protection against virus-induced cytopathicity; assay type: functional, organism-based; summary of the method: as §2
# [31] = tested on: Human immunodeficiency virus 1; assay: Antiviral activity against HIV1 3B in human CEM cells assessed as protection against virus-induced cytopathicity after 4 days; assay type: functional, organism-based; conditions: Human immunodeficiency virus 1, 3B, CCRF-CEM, 96 h
# Summary of the method: (§6)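 CEM cells (~3 × 10⁵ cells/mL) infected with ~100 CCID₅₀ per mL of HIV-1 (IIIB) or HIV-2 (ROD), then seeded into wells containing compound dilutions. After 4 days at 37 °C, syncytium (giant cell) formation was examined microscopically. EC₅₀ = concentration protecting CEM cells from HIV cytopathicity by 50%.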
# [32] = tested on: Mammalian orthoreovirus 1; assay: Antiviral activity against Reovirus 1 in african green monkey Vero cells assessed as protection against virus-induced cytopathicity; assay type: functional, organism-based; conditions: Mammalian orthoreovirus 1, Vero; summary of the method: as §2
# [33] = tested on: Vesicular stomatitis virus; assay: Antiviral activity against VSV in human HEL cells assessed as protection against virus-induced cytopathicity; assay type: functional, organism-based
# [34] = tested on: Vaccinia virus; assay: Antiviral activity against Vaccinia virus Lederle in human HEL cells assessed as protection against virus-induced cytopathicity; assay type: functional, organism-based; conditions: Orthopoxvirus vaccinia
# [35] = tested on: CCRF-CEM; assay: Antiproliferative activity against human CEM cells after 3 days; assay type: cell-based; conditions: 72 h; summary of the method: as §3
# [36] = tested on: Human immunodeficiency virus 2; assay: Antiviral activity against HIV2 ROD in human CEM cells assessed as protection against virus-induced cytopathicity after 4 days; assay type: functional, organism-based; conditions: Human immunodeficiency virus 2, ROD, CCRF-CEM, 96 h; summary of the method: as §6
# [37] = biological target: Human immunodeficiency virus type 1 reverse transcriptase (Human immunodeficiency virus 1, UniProt Q72547, K103N); assay: Inhibition of HIV1 reverse transcriptase p66/p51 K103N mutant; conditions: read-out: IC50; summary of the method: as §5
# [38] = biological target: Human immunodeficiency virus type 1 reverse transcriptase (Human immunodeficiency virus 1, UniProt Q72547); assay: Inhibition of HIV1 reverse transcriptase p66/p51; conditions: read-out: IC50
# [39] = tested on: Feline coronavirus; assay: Antiviral activity against Feline coronavirus in feline […] cells assessed as inhibition of virus-induced cytopathicity; assay type: functional, organism-based; conditions: Alphacoronavirus 1
# [40] = tested on: Human alphaherpesvirus 1; assay: Antiviral activity against thymidine kinase deficient and acyclovir resistant HSV1 KOS in human HEL cells assessed as protection against virus-induced cytopathicity; assay type: functional, organism-based; conditions: Human alphaherpesvirus 1, KOS
# [41] = tested on: Vesicular stomatitis virus; assay: Antiviral activity against VSV in human HeLa cells assessed as protection against virus-induced cytopathicity; assay type: functional, organism-based
Structure (SMILES),CC50 [6],EC50 [7],IC50 [8],MCC at 72 h [9],MCC at 72 h [10],CC50 [11],IC50 [12],EC50 [13],MCC [14],EC50 [15],EC50 [16],IC50 [17],EC50 [18],EC50 [19],EC50 [20],EC50 [21],EC50 [22],IC50 [23],EC50 [24],EC50 [25],also measured
Cc1ccnc2c1NC(=O)c1cccnc1N2C1CC1 [NEVIRAPINE],,,,,,,,,,,,,,,,,,,,,IC50 [1]: > 10 µM; IC50 [2]: 60 nM; IC50 [3]: 11 µM; IC50 [4]: > 10 µM; IC50 [5]: 2900 nM
Cc1cc(C)cc(S(=O)(=O)c2c(C(=O)NC(C)CC(N)=O)[nH]c3ccc(Cl)cc23)c1 (stereo not drawn),13.5 µM,> 20 µM,48 µM,100 µM,≥ 20 µM,18.9 µM,252 nM,> 4 µM,20 µM,> 4 µM,> 4 µM,4.14 µM,> 20 µM,> 20 µM,4.5 µM,16 µM,> 4 µM,36 µM,> 4 µM,> 4 µM,EC50 [26]: > 20 µM; MCC at 72 h [27]: 100 µM; EC50 [28]: > 4 µM; EC50 [29]: > 20 µM; EC50 [30]: > 20 µM; EC50 [31]: 26 nM; EC50 [32]: > 20 µM; EC50 [33]: > 20 µM; EC50 [34]: > 20 µM; IC50 [35]: 32 µM; EC50 [36]: 30 µM; IC50 [37]: 288 nM; IC50 [38]: 120 nM; EC50 [39]: > 4 µM; EC50 [40]: > 20 µM; EC50 [41]: > 20 µM
Cc1cc(C)cc(S(=O)(=O)c2c(C(=O)NC(C)C(N)=O)[nH]c3ccc([N+](=O)[O-])cc23)c1 (stereo not drawn),95.9 µM,> 20 µM,96 µM,> 100 µM,> 100 µM,82.1 µM,209 nM,> 20 µM,100 µM,> 20 µM,> 20 µM,4.21 µM,> 100 µM,> 100 µM,≥ 20 µM,> 100 µM,> 20 µM,44 µM,> 20 µM,> 20 µM,EC50 [26]: > 100 µM; MCC at 72 h [27]: 100 µM; EC50 [28]: > 20 µM; EC50 [29]: > 20 µM; EC50 [30]: > 100 µM; EC50 [31]: 3.8 nM; EC50 [32]: > 100 µM; EC50 [33]: > 20 µM; EC50 [34]: > 20 µM; IC50 [35]: 66 µM; EC50 [36]: > 10 µM; IC50 [37]: 362 nM; IC50 [38]: 22 nM; EC50 [39]: > 20 µM; EC50 [40]: > 20 µM; EC50 [41]: > 100 µM
Cc1cc(C)cc(S(=O)(=O)c2c(C(=O)NCCS(N)(=O)=O)[nH]c3ccc([N+](=O)[O-])cc23)c1,32.7 µM,> 4 µM,408 µM,100 µM,≥ 100 µM,> 100 µM,388 nM,> 4 µM,20 µM,> 100 µM,> 4 µM,> 40 µM,20 µM,> 20 µM,≥ 20 µM,> 20 µM,> 4 µM,244 µM,> 4 µM,> 4 µM,EC50 [26]: > 20 µM; MCC at 72 h [27]: 20 µM; EC50 [28]: > 4 µM; EC50 [29]: > 4 µM; EC50 [30]: > 20 µM; EC50 [31]: 2.7 nM; EC50 [32]: > 20 µM; EC50 [33]: > 4 µM; EC50 [34]: > 4 µM; IC50 [35]: 200 µM; EC50 [36]: > 10 µM; IC50 [37]: 787 nM; IC50 [38]: 61 nM; EC50 [39]: > 100 µM; EC50 [40]: > 4 µM; EC50 [41]: ≥ 100 µM
